This passage reports IC50, Cmax and AUC results from ChEMBL document CHEMBL1132483, “Fused bicyclic Gly-Asp beta-turn mimics with specific affinity for GPIIb-IIIa” (J Med Chem, 1999).

The target in data set [1] is Integrin alpha-IIb/beta-3 (Homo sapiens, UniProt P05106+P08514). Briefly: Inhibition of fibrinogen binding to purified human alpha IIb beta-3 integrin (GP IIb-IIIa). It is filed as protein-complex assay.
The nature of data set [2]: Cmax (ng /mL) value after oral administration of 10 mg/kg in guinea pig. The note with it: in vivo. It is filed as ADME, organism-based, Cavia porcellus. Also on record: dose 10 mg/kg, route oral. In a few lines:
(§1)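 Guinea pigs were fasted overnight and given a single 10 mg/kg oral gavage dose, formulated at 3 mg/mL in 50% poly(ethylene glycol) 300. Blood was drawn under isoflurane anesthesia into 3.8% trisodium citrate (9:1). Plasma was assayed by HPLC. AUC covers the 0-5 h time course, and Cmax is the peak plasma level.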

The nature of data set [3]: AUC (ng h/mL) value after oral administration of 10 mg/kg in guinea pig. It is filed as ADME, organism-based, Cavia porcellus. On the set-up: dose 10 mg/kg, route oral. The note with it: plasma. In a few lines:
as §1

Data set [4] is filed under the species Homo sapiens. Briefly: Concentration required to reduce ADP-induced platelet aggregation in platelet rich plasma by 50%. It is filed as functional. In a few lines:
(§2)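 Human platelet-rich plasma was incubated for 1 min with varying test concentrations or vehicle, then aggregation was triggered with ADP. The response was followed turbidimetrically. IC50 is the concentration cutting the aggregation response by 50%, averaged from at least two determinations, with average error ±16%.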

For data set [5], the species on record is Homo sapiens. Briefly: Concentration required to reduce ADP-induced platelet aggregation in platelet rich plasma by 50%. It counts as functional. Put shortly:
as §2

Data set [6] can be described thus: AUC(ng h/mL)values after oral administration of 10 mg/kg in rat. It counts as ADME, organism-based. Also on record: dose 10 mg/kg, route oral. The note with it: plasma. In a few lines:
(§3)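 Rats were fasted overnight and dosed once by oral gavage at 10 mg/kg, in vehicle of 50% poly(ethylene glycol) 300 at 3 mg/mL. Blood was collected under isoflurane into 3.8% trisodium citrate (9:1), and plasma was prepared for HPLC analysis. AUC refers to the sampled time course.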

Data set [7] can be described thus: Cmax(ng /mL)values after oral administration of 10 mg/kg in guinea pig. It is filed as ADME, organism-based, Cavia porcellus. On the set-up: dose 10 mg/kg, route oral. The following applies: in vivo. In a few lines: as §1
Data set [8] is described as follows: AUC(ng h/mL)values after oral administration of 10 mg/kg in guinea pig. It is filed as ADME, organism-based, Cavia porcellus. On the set-up: dose 10 mg/kg, route oral. The note with it: plasma. Put shortly: as §1
Data set [9] can be described thus: Cmax(ng /mL)values after oral administration of 10 mg/kg in rat. It counts as ADME, organism-based. Also on record: dose 10 mg/kg, route oral. The following applies: in vivo. Put shortly:
as §3

Integrin alpha-IIb/beta-3, sequence (P05106 27-788 limits assumed): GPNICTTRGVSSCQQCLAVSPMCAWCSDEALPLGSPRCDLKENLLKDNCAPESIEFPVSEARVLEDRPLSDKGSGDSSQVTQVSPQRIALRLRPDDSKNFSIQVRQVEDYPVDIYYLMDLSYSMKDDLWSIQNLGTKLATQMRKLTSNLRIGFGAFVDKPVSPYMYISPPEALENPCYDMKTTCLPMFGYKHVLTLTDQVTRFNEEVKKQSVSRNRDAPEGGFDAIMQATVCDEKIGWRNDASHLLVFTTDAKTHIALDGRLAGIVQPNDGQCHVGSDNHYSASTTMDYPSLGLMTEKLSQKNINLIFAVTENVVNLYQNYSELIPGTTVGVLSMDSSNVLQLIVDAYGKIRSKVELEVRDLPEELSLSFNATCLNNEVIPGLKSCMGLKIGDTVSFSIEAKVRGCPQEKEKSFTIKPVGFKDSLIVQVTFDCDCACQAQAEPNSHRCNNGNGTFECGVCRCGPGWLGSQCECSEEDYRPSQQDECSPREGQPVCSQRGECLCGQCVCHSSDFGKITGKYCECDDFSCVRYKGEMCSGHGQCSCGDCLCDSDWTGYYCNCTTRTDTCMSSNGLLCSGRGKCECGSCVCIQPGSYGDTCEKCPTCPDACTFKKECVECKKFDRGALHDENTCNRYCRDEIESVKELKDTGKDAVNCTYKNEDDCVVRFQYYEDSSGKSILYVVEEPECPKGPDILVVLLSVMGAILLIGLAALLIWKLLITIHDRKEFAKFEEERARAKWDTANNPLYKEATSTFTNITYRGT
Integrin alpha-IIb/beta-3, sequence (P08514 32-887 limits assumed): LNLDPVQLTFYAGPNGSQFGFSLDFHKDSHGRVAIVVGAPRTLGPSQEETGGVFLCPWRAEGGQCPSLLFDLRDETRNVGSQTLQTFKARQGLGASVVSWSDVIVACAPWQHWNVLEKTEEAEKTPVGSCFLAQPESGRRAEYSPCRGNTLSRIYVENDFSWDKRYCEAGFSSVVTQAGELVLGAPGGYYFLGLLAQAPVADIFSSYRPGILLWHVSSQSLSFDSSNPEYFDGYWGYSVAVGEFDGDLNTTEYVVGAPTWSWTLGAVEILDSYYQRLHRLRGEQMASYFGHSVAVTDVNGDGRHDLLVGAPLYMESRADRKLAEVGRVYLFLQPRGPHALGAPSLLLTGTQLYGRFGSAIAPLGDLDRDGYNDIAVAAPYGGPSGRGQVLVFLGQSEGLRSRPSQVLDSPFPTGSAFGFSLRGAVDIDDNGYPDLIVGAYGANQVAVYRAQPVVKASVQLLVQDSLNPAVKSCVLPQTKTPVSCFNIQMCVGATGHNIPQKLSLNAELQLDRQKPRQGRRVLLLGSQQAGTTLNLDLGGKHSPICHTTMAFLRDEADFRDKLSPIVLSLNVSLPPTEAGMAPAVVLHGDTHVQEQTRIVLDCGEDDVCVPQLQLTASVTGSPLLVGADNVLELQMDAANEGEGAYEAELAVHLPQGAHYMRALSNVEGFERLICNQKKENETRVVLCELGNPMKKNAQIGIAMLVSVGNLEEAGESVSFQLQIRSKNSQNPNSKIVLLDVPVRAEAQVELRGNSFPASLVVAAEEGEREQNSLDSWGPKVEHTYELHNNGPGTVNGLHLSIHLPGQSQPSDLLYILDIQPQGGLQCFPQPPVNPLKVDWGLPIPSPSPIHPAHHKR
Integrin alpha-IIb/beta-3, sequence (P08514 891-1039 limits assumed): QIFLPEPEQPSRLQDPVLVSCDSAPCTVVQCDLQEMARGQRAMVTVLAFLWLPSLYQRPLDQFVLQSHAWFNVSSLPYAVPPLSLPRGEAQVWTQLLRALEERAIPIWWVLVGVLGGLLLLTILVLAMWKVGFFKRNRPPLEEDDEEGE

Consider `N=C(N)c1ccc(COc2ccc3c(c2)CC(=O)N(CC(=O)O)C3)cc1`, for which, in data set [1], the IC50 (usually the midpoint of a concentration-inhibition curve) was 5.8 µM.

As for `CCOC(=O)Cn1ccc2cc(NC(=O)c3ccc(C(=N)N)cc3)ccc2c1=O`, in data set [2], the Cmax (usually the highest concentration seen after dosing) stood at 177 ng/mL. Also, in data set [3], the AUC (commonly the area under the concentration-time curve, a measure of exposure) came out at 543 ng·h/mL.

As for `N=C(N)c1ccc(COc2ccc3c(c2)CCC(CC(=O)O)C3=O)cc1` (stereo unspecified), the figures for the IC50 (in data set [1]; in the data set filed under Homo sapiens [4]) were 0.027 µM and 0.45 µM, respectively.

As to `N=C(N)c1ccc(COc2ccc3c(c2)CCC(CC(=O)O)C3)cc1` (stereo unspecified), the IC50 in data set [1] is 0.26 µM; in the data set listed under Homo sapiens [4], 33 µM.

For the compound `N=C(N)c1ccc(COc2ccc3c(c2)CCC(CC(=O)O)O3)cc1` (stereo unspecified), the IC50 turned out to be 0.039 µM in data set [1] and 2.5 µM in the data set listed under Homo sapiens [4].

With `N=C(N)c1ccc(C(=O)Nc2ccc3c(c2)CCC(CC(=O)O)C3=O)cc1` (stereo unspecified), the figures for the IC50 in the data set filed under Homo sapiens [5] and in the data set listed under Homo sapiens [4] were 0.02 µg/mL and 0.06 µM, respectively.

The compound `N=C(N)c1ccc(COc2ccc3c(c2)CN(CC(=O)O)C3=O)cc1` yielded an IC50 in data set [1] of 1.2 µM.

In the case of `N=C(N)c1ccc(COc2ccc3c(c2)CCCN(CC(=O)O)C3=O)cc1`, the IC50 in data set [1] stood at 0.6 µM.

In turn, `CCOC(=O)Cc1cc2ccc(NC(=O)c3ccc(C(=N)N)cc3)cc2cn1` displayed a Cmax in [2] of 469 ng/mL. The AUC in [3] turned out to be 1580 ng·h/mL.

Turning to `CCOC(=O)CC1CCc2cc(NC(=O)c3ccc(C(=N)N)cc3)ccc2C1` (stereo unspecified), the AUC in [6] amounted to 15900 ng·h/mL; in [8], 3700 ng·h/mL. Moreover, the Cmax in data set [7] is 1170 ng/mL; in data set [9], 5060 ng/mL.

Regarding `N=C(N)c1ccc(COc2ccc3c(c2)CCN(CC(=O)O)C3)cc1`, the midpoint of inhibition in the data set filed under Homo sapiens [4], the IC50, lay at 0.33 µM.

Consider `N=C(N)c1ccc(C(=O)Nc2ccc3c(c2)CCC(CC(=O)O)O3)cc1` (stereo unspecified), for which the values for the IC50 (in [1]; in the data set listed under Homo sapiens [5]; in the data set filed under Homo sapiens [4]) were 0.002 µM, 0.027 µg/mL and 0.19 µM, respectively.

For the compound `CCOC(=O)CC1CCc2cc(NC(=O)c3ccc(C(=N)N)cc3)ccc2O1` (stereo unspecified), the AUC in [6] came out at 14800 ng·h/mL. In data set [9], this compound displayed a Cmax of 4850 ng/mL.

Consider `N=C(N)c1ccc(C(=O)Nc2ccc3c(c2)CCC(CC(=O)O)C3)cc1` (stereo unspecified), for which the maximum concentration (Cmax) in data set [7] came out at 252 ng/mL. In addition, the AUC in data set [8] worked out at 903 ng·h/mL. Also, the figures for the IC50 in the data set listed under Homo sapiens [5] and in the data set filed under Homo sapiens [4] were 0.19 µM and 0.067 µg/mL, respectively.

On to `N=C(N)c1ccc(COc2ccc(C(=O)NCC(=O)O)cc2)cc1`, for which the IC50 in data set [1] came out at 5 µM.

On to `N=C(N)c1ccc(COc2ccc3c(=O)n(CC(=O)O)ccc3c2)cc1`, for which the IC50 in data set [1] is 4.2 µM.

Regarding `N=C(N)c1ccc(C(=O)Nc2ccc3c(c2)CCN(CC(=O)O)C3=O)cc1`, in data set [7], the concentration peaked (Cmax) at 126 ng/mL. Also, the AUC in [8] came to 400 ng·h/mL. Besides, the IC50 was determined as 0.09 µM in the data set filed under Homo sapiens [5] and 0.032 µg/mL in the data set filed under Homo sapiens [4].

Take `CCOC(=O)CC1CCc2cc(NC(=O)c3ccc(C(=N)N)cc3)ccc2C1=O` (stereo unspecified): the AUC in data set [6] was 11200 ng·h/mL; in data set [8], 3990 ng·h/mL. The Cmax in data set [7] was 1150 ng/mL; in data set [9] it was 3630 ng/mL.

Take `N=C(N)c1ccc(C(=O)Nc2ccc3c(c2)CCN(CC(=O)O)C3)cc1`: the IC50 in the data set filed under Homo sapiens [5] is 0.06 µg/mL; in the data set filed under Homo sapiens [4], 0.17 µM.
